From ChEMBL document CHEMBL4513216, “Probing the Open Global Health Chemical Diversity Library for Multistage-Active Starting Points for Next-Generation Antimalarials” (ACS Infect Dis, 2020)

Assay: Toxicity liver stage against HepG2, at 10uM
Format: cell-based
Design: test concentration 10 uM, cell line HepG2-A16-CD81EGFP
Conditions: human, HepG2-A16-CD81EGFP cells; read-out: INHIBITION
Summary of the method: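 Uninfected HepG2-A16-CD81EGFP cells, 3 × 10^3 per well, 1536-well, plated on prespotted compound at 10 μM final, parasite-free screening media added to match infected plates; puromycin 10 μM positive, DMSO 0.5% negative; run in parallel with 48 h PbLuc assay at 37 °C, 5% CO2; viability by CellTiter-Glo luminescence, normalized to controls.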

Row | SMILES | cytotoxicity at 10 µM
1 | O=C1CO[C@H]2CN(Cc3ccc(C(F)(F)F)cc3)C[C@H]2N1 | -4.63%
2 | O=C(O)CCCNC(=O)N1CCc2c([nH]c3ccc(Cl)cc23)C1 | 8.13%
3 | CC(C)CNC(=O)CNc1c(NCc2ccccn2)c(=O)c1=O | -9.06%
4 | O=C(CN1C(=O)CCC1=O)N1CCC(CSCc2ccco2)CC1 | -8%
5 | O[C@H]1CCN(CC2CCOC2)[C@H]1Cc1ccncc1 (stereo not given in full) | -2.32%
6 | COCCN(CCOC)C(=O)c1ccn(-c2ccc3ccccn23)n1 | 7.22%
7 | O=C(NC1CCCC1)c1nc2c(o1)CN(C(=O)CCO)C2 | 5.38%
8 | CCS(=O)(=O)N1CCc2cc(C(=O)NC)c(NCC(C)C)nc2CC1 | -149%
9 | CCOCc1ncn2c1CN(C(=O)Nc1ccc(CC)cc1)CC2 | 5.96%
10 | O=C([C@@H]1C[C@@H]2CCN(C3CCOCC3)C[C@H]2O1)N1CCCC1 | 4.5%
11 | O=C([C@@H]1C[C@@H]2CCN(C3CCOCC3)C[C@@H]2O1)N1CCOCC1 | 7.34%
12 | O=S1(=O)c2ccccc2OCC2(CCN(CCO)CC2)CN1CC1CC1 | 0.864%
13 | CC(C)NC(=O)C(NC(=O)N1CCN(c2ccc(Cl)cc2)CC1)C(C)C (stereo not given) | 5.69%
14 | CCNC(=O)c1ccc2c(c1)nc1n2CCN(Cc2ccco2)C1 | -5.64%
15 | COc1cccc(OCCc2nnc(NC(C)=O)s2)c1 | 4.84%
16 | COc1cc(-c2n[nH]c(CN)n2)cc(OC)c1OC | 2.45%
17 | CCn1nc(C)c2ncnc(NCCCN3CCOCC3)c21 | 2.06%
18 | CN1CCc2nnc(C3CCCN3S(=O)(=O)c3ccc(F)cc3)n2CC1 (stereo not given) | -0.594%
19 | Cc1nc(-c2c(C)noc2C)cc(C2CCN(S(=O)(=O)N(C)C)CC2)n1 | 4.62%
20 | COc1ccc([C@@H]2CN(C(=O)c3cscn3)C[C@H]2C(=O)O)cc1 | -18.2%
21 | CC(=O)N1CC(c2ccnc(Nc3ccc(C)cn3)n2)C1 | -31.1%
22 | CCN(Cc1ccncc1)CC1(O)CCN(C(=O)c2cccc(C)c2)C1 (stereo not given) | -25.1%

Row | SMILES | cytotoxicity at 10 µM
23 | Nc1nccnc1C1CN(C(=O)c2cnccn2)CCO1 (stereo not given) | -9.17%
24 | Cc1c[nH]nc1C1CCN(S(=O)(=O)N(C)C)C1 (stereo not given) | -13%
25 | Cc1csc(Nc2nccnc2C2CCCN2S(C)(=O)=O)n1 (stereo not given) | -3.69%
26 | Cn1cc(C(=O)NCCc2csc(-c3ccccc3)n2)ccc1=O | -6.7%
27 | Cc1ccc(N2CCC(NC(C)c3ccc(C)o3)CC2)nc1 (stereo not given) | -6.59%
28 | Cc1noc(C)c1CSCc1csc(CS(C)(=O)=O)n1 | -17%
29 | Cc1nnc(CN(C)CC(=O)NCCc2ccc(F)cc2)n1C | 2.25%
30 | CCOC(=O)c1ccc(S(=O)(=O)NCC(CC)N2CCCC2)cc1 (stereo not given) | -7.4%
31 | COC(=O)c1ccc(N2CCN(Cc3csc(C)n3)CC2)nn1 | -1.7%
32 | O=C(NCCN1CCOCC1)c1ccn(-c2ccccc2F)n1 | 7.44%
33 | Cc1noc(C2CCCN(Cn3cc(Cl)cn3)C2)n1 (stereo not given) | 2.42%
34 | CC(NC(=O)N1CCCN(C)CC1)c1ccc2c(c1)OCCO2 (stereo not given) | -6.36%
35 | CC(C(=O)Nc1cccc(Cl)c1SC(F)F)S(C)(=O)=O (stereo not given) | 0.685%
36 | CC(C)OC(=O)N1CCC(Nc2ncc(Br)cn2)CC1 | -0.951%
37 | O=C(CCc1ccsc1)NCc1ccnc(OC2CCOCC2)c1 | 5.92%
38 | N#Cc1ccccc1N1CCN(C(=O)NCC(=O)N2CCCC2)CC1 | -1.55%
39 | COc1cccc(N2CCC(CNC(=O)CN3CSCC3=O)C2)c1 (stereo not given) | 0.342%
40 | Cc1ccc(C(=O)NCCCN(C(C)C)S(C)(=O)=O)c(=O)[nH]1 | -8.04%
41 | CCOC(C)c1nc(CN2CCN(CC(F)F)CC2)cs1 (stereo not given) | -8.94%
42 | O=S(=O)(NCC1COc2ccccc2C1)N1CCCCCC1 (stereo not given) | -0.138%
43 | Cc1ccc(-c2cc(CN3CCc4cncnc4C3)on2)cc1 | 4.96%
44 | N#Cc1ccc(CN2C(=O)c3ccccc3CS2(=O)=O)cc1 | -4.17%

Row | SMILES | cytotoxicity at 10 µM
45 | CCS(=O)(=O)N(C)C1CCN(c2cccc(F)c2C(C)=O)CC1 | 9.61%
46 | CNC(=O)c1ccc(CNC(=O)c2ccc(Cl)cc2F)cc1 | 5.66%
47 | Cc1cc(C(=O)N(C)CC(F)(F)C(F)(F)F)ccc1-n1cncn1 | 1.64%
48 | Cc1cccc(C2CCCN2C(=O)CCS(C)(=O)=O)c1C (stereo not given) | -0.272%
49 | Cc1cc(OC(F)F)c(C(=O)N2CCC(CN(C)C)CC2)s1 | 6.04%
50 | Cc1c(Br)cccc1C(=O)Nc1cc(C(N)=O)n(C)c1 | 0.71%
51 | c1csc(C2(NCc3csc(C4CC4)n3)CCCC2)n1 | -3.75%
52 | COc1ccccc1CN(CC1CCCO1)C(=O)c1scnc1C (stereo not given) | 2.01%
53 | CN1CCN(c2ccc(NC(=O)c3ccoc3)c(C(F)(F)F)c2)CC1 | -4.1%
54 | CN(c1ccc(C(N)=O)nn1)C1CCC1 | 9%
55 | CCNC(=O)NC(=O)CSC(C)c1c(F)cccc1F (stereo not given) | 20.6%
56 | O=C(NC1(c2nnn(Cc3ccncc3)n2)CCCC1)c1ccccc1 | 21%
57 | CC(C)c1cccc(CSc2nnc(CN3CCCC3=O)o2)n1 | 3.59%
58 | CCCNC(=O)Nc1cccc2c1CCN(S(C)(=O)=O)C2 | -7.92%
59 | COc1ncccc1NC(=O)C1CC(=O)N(Cc2ccccn2)C1 (stereo not given) | -1.2%
60 | CCc1nc(C2CCCN(C(=O)c3cnn(CC)c3)C2)no1 (stereo not given) | 4.16%
61 | CNC(=O)Cc1ccc(NC(=O)NC(C)C(C)C)cc1 (stereo not given) | -4.69%
62 | Cc1csc2ncc(-c3ccnc(NC4CCOCC4)n3)c(=O)n12 | -4.36%
63 | Cc1ccc(C2(CN(C)Cc3c(C)nn(C)c3C)CCNCC2)nc1 | -0.44%
64 | CN(Cc1nc(C2CC2)no1)C(=O)C1COc2ccccc2C1 (stereo not given) | -0.509%
65 | O=C(c1cc(-c2ccco2)nc2c(Cl)cccc12)N1CC[C@H]2CNC[C@H]21 | -3.29%
66 | Cc1noc(C(C)N(C)CC(=O)NCCc2ccc(Cl)cc2)n1 (stereo not given) | 10.3%

Row | SMILES | cytotoxicity at 10 µM
67 | COCc1cc(N2CCN(C3CCCCC3)CC2)n2nccc2n1 | 3.59%
68 | CC(C)S(=O)(=O)N1C[C@H]2OC(=O)N(CCc3cccc(Cl)c3)[C@H]2C1 | 0.642%
69 | CN(CCCO)C(=O)c1cc(COc2ccc3c(c2)CCCC3)on1 | -148%
70 | CC(O)c1cccc(N2CCC3(CCC(=O)N(C4CCCC4)C3)CC2)n1 (stereo not given) | -3.56%
71 | CCN1CCCC2(CCN(Cc3nnc(C4CC4)o3)C2)C1=O (stereo not given) | 1.56%
72 | OCC1CCCCN1CCn1ccnc1-c1ccc2c(c1)OCCO2 (stereo not given) | -3.65%
73 | COCc1cc(NCc2cccnc2Oc2ccc(C)nc2)ncn1 | 8.12%
74 | CC1CCCCN1C1CN(c2ccnc(C(=O)NCc3ccco3)c2)C1 (stereo not given) | 2.29%
75 | CN1CCC2(CC1)CN(Cc1ccc(C3CCCCO3)o1)CCCN2C (stereo not given) | -5.35%
76 | Cc1ccc2cc(CN(C)Cc3ncc[nH]3)c(=O)[nH]c2c1 | 1.75%
77 | Cc1nc(C2CCCNC2)cc(N(C)CCc2cn[nH]c2)n1 (stereo not given) | -9.91%
78 | CN(C)c1ncnc2c1CCN(C(=O)c1sccc1S(N)(=O)=O)C2 | 0.192%
79 | COCCN1C[C@@H](C(=O)O)[C@H](c2ccccc2C)C1 | 3%
80 | Cc1nc(N2CCCN(c3ncccn3)CC2)c2cnn(C)c2n1 | 0.977%
81 | O=C1O[C@@H]2CN(S(=O)(=O)N3CCCC3)C[C@@H]2N1CCc1cccc(Cl)c1 | -2.9%
82 | COc1ccc(F)cc1C(=O)N1CCC2(CCC(=O)N(C(C)C)C2)CC1 | -4.75%
83 | COc1cc(CNCC(O)c2ccccc2F)cc2c1OCO2 (stereo not given) | -5.53%
84 | C=C(Br)CN(C)C1CCN(CCc2ccccn2)CC1 | 0.953%
85 | CCN(CC1CCOC1)C(=O)Nc1ccc(N2CCCCC2)nc1 (stereo not given) | -6.45%
86 | CCc1nc(CN2CCN(C(=O)C3(C#N)CCCCC3)CC2)cs1 | -3.6%
87 | Cc1cc(CN(C)C(=O)c2ccc(Cl)cc2N2CCCC2=O)no1 | -15.9%
88 | CCn1cnnc1C1CCN(C(=O)c2cc3c(s2)CCOC3)CC1 | -6.37%

Row | SMILES | cytotoxicity at 10 µM
89 | Cc1nccn1C1CCCN(C(=O)c2cnc[nH]2)C1 (stereo not given) | -5.43%
90 | CCN(CC(=O)NC1(C)CCS(=O)(=O)C1)Cc1ccc(OC)c(F)c1 (stereo not given) | -9.44%
91 | Cc1ccc(-c2nc(CN3CCn4c(C)nnc4C3)co2)cc1 | -8.03%
92 | COc1ncccc1CNC(=O)NCCNS(C)(=O)=O | -14.4%
93 | CCCC(=O)N(C)CC(=O)Nc1ccc(Br)cn1 | -15.5%
94 | Cc1ccoc1C(=O)NC1CCN(Cc2ccccc2C#N)CC1 | -3.51%
95 | COc1ccc(C(=O)N2CCCC(NC(=O)C(C)C)C2)c(O)c1 (stereo not given) | 0.301%
96 | CC(C)(C)c1noc(CN2CCCN(Cc3cccs3)CC2)n1 | -8.8%
97 | COc1cc(CNC(=O)C2CC(=O)N(C(C)C)C2)ccn1 (stereo not given) | -5.36%
98 | CN(Cc1ccsc1)C(=O)Nc1ccc(S(=O)(=O)N(C)C)cc1 | 2.23%
99 | Cc1ccc(-c2nc(CCNC(=O)NC3CCN(C)CC3)co2)cc1 | -6.71%
100 | Cc1cn2nc(N3CCCN(Cc4noc(C)n4)CC3)sc2n1 | 0.529%
101 | Cc1cccc(-n2cc(C(=O)N3CCCC(n4cccn4)C3)nn2)c1 (stereo not given) | -0.168%
102 | Cc1cc(CN2CCN(C(=O)c3sccc3C3CC3)CC2)on1 | 4.69%
103 | CCCNC(=O)NC(=O)CN(CC(C)O)c1ccccc1 (stereo not given) | -2.48%
104 | Cn1ccc(C(=O)NC2CCC23CCN(Cc2ccc(F)cc2)CC3)c1 (stereo not given) | -147%
105 | c1csc(CN2CCC3(CC2)CCN(CC2CCOCC2)C3)n1 | 3.83%
106 | c1cncc(COCc2nnc3n2CCN(Cc2cccs2)C3)c1 | 0.399%
107 | CO[C@H]1CCN(C2CCC2)[C@@H]2CN(Cc3ccncc3)C[C@H]12 | 8.13%
108 | CNC(=O)CN1CCO[C@H]2CN(C(=O)C3CC3)C[C@H]21 | 7.52%
109 | COCCN1C[C@@H](C)[C@@]2(COCCN(C(=O)Cc3ccccc3)C2)C1 | -12.4%
110 | CN1C(=O)C(c2ccccc2)CC12CCN(CCO)CC2 (stereo not given) | 5.12%
